Screening data as filed in PubChem BioAssay.
Rows were chosen to be rich in hits. Some 3.7% of all compounds tested hit in one or more screens of this group.
hERG rescue – hERG rescue from dofetilide block, primary screen, cell-based, CHO-hERG, FluxOR thallium flux, dofetilide IC70 | Voltage-gated inwardly rectifying potassium channel KCNH2 (Homo sapiens), Q12809 | dofetilide IC70 present | activation (rescue from dofetilide block), less the hit threshold, % at 10 µM | hit rate 0.51% among 310,000 | AID 1511, 2009;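 active = activation above the mean of controls blocked by dofetilide plus 5 SD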;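 also: thallium influx through hERG after potassium depolarization seen as dye fluorescence rise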
KCNQ1 block – inhibitors of human KCNQ1 channel, primary screen, cell-based, thallium flux, high-throughput; AID 2642, 2010; Potassium voltage-gated channel subfamily KQT member 1 (Homo sapiens), P51787; B-score at 10 µM; hit rate 1.3% among 310,000; CHO-K1 KCNQ1, FluxOR thallium flux fluorescence; stronger effect = higher value;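 active = compounds whose thallium flux B-score, printed positive for inhibition, exceeds three library SD while starting fluorescence stays within three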;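 also: channel opened by potassium depolarization with thallium stimulus after 20 min compound exposure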
Target sequence (P51787 whole entry, looked up): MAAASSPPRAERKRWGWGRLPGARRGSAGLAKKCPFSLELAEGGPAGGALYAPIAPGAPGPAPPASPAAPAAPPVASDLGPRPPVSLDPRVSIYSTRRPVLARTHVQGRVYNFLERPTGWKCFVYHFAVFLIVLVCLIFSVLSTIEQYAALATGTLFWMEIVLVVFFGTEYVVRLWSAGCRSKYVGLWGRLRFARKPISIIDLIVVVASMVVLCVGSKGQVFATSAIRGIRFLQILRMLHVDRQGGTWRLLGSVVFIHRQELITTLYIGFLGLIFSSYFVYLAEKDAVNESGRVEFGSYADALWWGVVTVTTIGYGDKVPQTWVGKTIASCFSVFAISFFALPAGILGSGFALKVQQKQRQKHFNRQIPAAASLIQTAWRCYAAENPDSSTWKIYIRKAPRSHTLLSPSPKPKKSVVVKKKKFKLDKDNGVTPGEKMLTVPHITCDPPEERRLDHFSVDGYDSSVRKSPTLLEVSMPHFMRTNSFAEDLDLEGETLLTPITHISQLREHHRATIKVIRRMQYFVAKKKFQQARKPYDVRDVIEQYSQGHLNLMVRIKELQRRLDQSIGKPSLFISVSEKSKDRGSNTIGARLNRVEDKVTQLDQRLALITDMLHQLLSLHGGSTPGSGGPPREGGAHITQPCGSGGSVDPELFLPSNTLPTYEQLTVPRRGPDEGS
Kir21 inh – inhibitors of mouse Kir2.1 inward-rectifier potassium channel. B-score at 10 µM. HEK293-Kir2.1, FluxOR thallium flux fluorescence; stronger effect = lower value. Inward rectifier potassium channel 2 (Mus musculus), P35561. hit rate 0.85% among 310,000. AID 1672, 2009;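 active = fluorescence ratio B-score at or below minus 3 SD of library scores, with starting-brightness B-score within 2 SD, cut at about -4.2 in these data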;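 also: channel flux triggered by added potassium and thallium sulfate stimulus; B-score of peak minus minimum fluorescence over baseline after thallium stimulus; more negative B-score means stronger Kir2.1 block with less thallium influx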
KCNQ1 act – potentiators or activators of KCNQ1 channel, primary screen, cell-based, thallium flux, high-throughput | CHO-K1 KCNQ1, thallium flux FluxOR fluorescence; stronger effect = higher value | hit rate 0.35% among 310,000 | Potassium voltage-gated channel subfamily KQT member 1 (Homo sapiens), P51787 | B-score at 10 µM;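 active = fluorescence ratio B-score, a plate-corrected score, at least three library SD, with initial intensity B-score within 5 SD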
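assay system = CHO-K1 cells stably expressing KCNQ1 | medium = assay buffer, equal DMSO in all wells | timing = 37 °C overnight plating, 90-min dark dye load, 20-min compound pretreatment | measured by = kinetic FluxOR thallium fluorescence, 10-s 1-Hz baseline, 110-s post-stimulus read | measure = fluorescence change relative to baseline, converted to B score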
KCNK9 block – KCNK9 potassium channel inhibitors, primary screen, HEK293 cells, thallium flux; Potassium channel subfamily K member 9 (Homo sapiens), Q9NPC2; FluxOR thallium flux fluorescence; stronger effect = lower value; B-score at 10 µM; hit rate 1.2% among 310,000;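 active = ratio B-score over 3 SD below the library mean, with starting fluorescence within 5 SD of its mean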;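 also: negative B-score means less thallium flux so channel inhibition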
KCNK3 inh – human KCNK3 channel inhibitors, primary screen, CHO cells, FluxOR thallium flux, B-score | Potassium channel subfamily K member 3 (Homo sapiens), O14649 | FluxOR fluorescence; stronger effect = lower value | B-score at 10 µM | hit rate 0.84% among 340,000;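 active = B-score under library mean minus 4 SD, starting fluorescence ratio at most library mean plus 5 SD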;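 also: more negative B-score means stronger inhibition of thallium flux through KCNK3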
KCNK3 inh conf – retest of human KCNK3 channel inhibitors, confirmation, CHO cells, FluxOR thallium flux, triplicate | ratio percent of control, % at 10 µM | shares compounds with KCNK3 inh | hit rate 99% among 2,400 | FluxOR fluorescence; 0% buffer, 100% carvedilol maximal block | AID 651638, 2012;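 active = ratio percent of control, averaged over triplicates, above buffer control mean plus 5 SD, cut at about 64% in these data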;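 also: ratio is the fluorescence rise from min to max over baseline after thallium stimulus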
KCNK3 noninduced – thallium flux inhibition in non-induced cells, primary screen, counter-screen for KCNK3 inhibitor project, cell-based, non-induced KCNK3 line, FluxOR thallium, triplicate | shares compounds with KCNK3 inh | thallium flux ratio (lower = more inhibition) at 10 µM | non-induced KCNK3 parental cells; stronger effect = lower value | hit rate 40% among 2,400;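 active = thallium flux ratio, averaged over three wells, more than 5 SD below the buffer control mean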;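 also: host cells are CHO cells without KCNK3 induction; ratio is peak minus trough fluorescence over baseline then normalized to buffer controls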
* hit, by the source's call; i = inactive; · = not tested or not shown.

SMILES	hERG rescue	KCNQ1 block	Kir21 inh	KCNQ1 act	KCNK9 block	KCNK3 inh	KCNK3 inh conf	KCNK3 noninduced
Cc1cc(C)c(S(=O)(=O)N2CCOCC2)c(C)c1N(C)S(=O)(=O)c1ccccc1	-16.1	i	-0.2	i	i	i	·	·
CN1CCN(Cc2cc(=O)oc3cc4c(cc23)CCC4)CC1	-3.9	i	-1.88	i	i	i	·	·
COCCn1c(SCc2ccc(C(=O)OC)o2)nc2cc(Cl)ccc2c1=O	-1.2	i	2.91	i	-7.39*	-9.76*	125.7*	i
CN(C(=O)Nc1ccc(Cl)cc1Cl)C1CCCC1	-22.1	i	1.79	i	i	-9.11*	76.0*	i
CCOc1ccc(CN(C)C(=O)c2ccc(S(=O)(=O)N(C)c3ccccc3OC)cc2)cc1	·	·	·	·	·	i	·	·
CCCN(CC(=O)Nc1ccccc1C)C(=O)c1ccc(S(=O)(=O)N2CCC(C)CC2)cc1	·	·	·	·	·	i	·	·
Cc1nc(C(=O)Nc2cccc(Cl)c2)nn1-c1cc(OC(C)C)c(Cl)cc1Cl	-11.3	i	-0.5	i	i	-8.9*	96.3*	i
N=c1c2c(ncn1Cc1ccco1)Oc1ccc3ccccc3c1C2c1ccccc1 (stereo not drawn)	-14.5	i	-1.29	i	i	i	·	·
CC1Cc2ccccc2N1CC(=O)NCc1ccc2c(c1)OCO2 (stereo not drawn)	-6.6	i	-1.06	i	i	i	·	·
O=C(CNC(=O)c1cccs1)c1ccc(Br)cc1	-2.4	i	1.07	i	i	i	·	·
Cc1nn(-c2ccccc2)c(C)c1C(=O)OCc1ccc(C#N)cc1	-1.6	i	-1.84	i	i	i	·	·
O=C(c1cc(-c2cccc(Cl)c2)on1)N1CCCCCC1	-2.8	i	-1.06	i	i	-10.2*	114.3*	i
CN1/C(=C\C=C(/C#N)C(=O)Nc2ccc(Cl)cc2)C(C)(C)c2ccccc21	-17.6	i	-2.04	i	i	i	·	·
COC(=O)NNC(=O)c1ccc(C(C)(C)C)cc1	-4.5	i	-1.36	i	i	i	·	·
COc1ccc(-c2ccc3c(c2)[C@@H]2C[C@H](N(C)C(=O)C(C)(C)C)[C@H]([C@H](C)O)C(=O)N2CC3)cc1	·	·	·	·	·	i	·	·
Cc1cc2c(cc1S(=O)(=O)NC1CCCCC1C)OCC(=O)N2 (stereo not drawn)	-3.1	i	-0.52	i	i	i	·	·
CN(Cc1cccc([N+](=O)[O-])c1)Cc1cccc2ccccc12	-4.6	6*	-0.43	i	-6.84*	-11.4*	113.7*	0.151*
COC(=O)c1[nH]c2cc(C)ccc2c1NC(=O)CN1CCN(C(=O)c2ccco2)CC1	-2.0	i	1.38	i	i	i	·	·
CC1=C(C(=O)Nc2cccc(C(=O)NC3CCCC(C)C3C)c2)SCCO1 (stereo not drawn)	-11.3	i	0.68	i	i	-9.32*	97.0*	i
CC1CN(C(=O)CCNC(=O)c2ccc(Cl)cc2)CC(C)O1 (stereo not drawn)	-10.0	i	-0.23	i	i	i	·	·
O=c1c2ccccc2nc(SCc2nnc(-c3ccccc3Br)o2)n1-c1ccccc1	-6.9	i	1.27	i	-6.88*	-12.1*	117.3*	i
COC(=O)C1CCN(c2nc3ccccc3nc2C(C#N)C(=O)NCCc2ccccc2)CC1 (stereo not drawn)	-18.4	i	0.76	i	i	i	·	·
N#Cc1cn(CCCOc2ccccc2)c2ccccc12	-7.0	i	-3.94	i	i	-9.47*	115.0*	0.14*
CC(=O)NC(=S)NNC(=O)COc1ccc(Br)cc1	·	·	·	·	·	i	·	·
Nc1cc2c(cc1Cl)-c1ccc([N+](=O)[O-])cc1C2=NO	·	·	·	·	·	i	·	·
SMILES	hERG rescue	KCNQ1 block	Kir21 inh	KCNQ1 act	KCNK9 block	KCNK3 inh	KCNK3 inh conf	KCNK3 noninduced
COc1ccc(Br)cc1C(=O)Nc1ccccc1N1CCCC1	-11.5	i	0.16	i	i	-9.84*	111.0*	0.147*
COc1cc(C(=O)NC(C)C2CC3CCC2C3)ccc1OC(F)F (stereo not drawn)	·	·	·	·	·	-12*	109.7*	0.124*
O=C1[C@H]2CCC=C[C@H]2[C@H](c2cccc(Br)c2)N1Cc1ccccc1	·	·	·	·	·	i	·	·
Cc1cccc(NC(=O)c2ccc(N(C)C3CCCCC3)c([N+](=O)[O-])c2)n1	-12.3	i	-1.66	i	i	-11.2*	128.0*	0.123*
Oc1ccc(/C=C/c2ccc3cccc(O)c3n2)cc1Br	-11.4	i	0.75	i	i	-10.9*	134.7*	0.124*
Cc1ccc(C2=NS(=O)(=O)N(C)C(C(=O)Nc3ccc4c(c3)OCO4)=C2)cc1	-10.2	i	-0.24	i	-6.69*	-9.96*	122.3*	0.143*
O=C1OC(c2ccccc2)(c2ccccc2)c2ccccc21	·	·	·	·	·	-12.5*	107.0*	i
CCOc1ccccc1NC1c2ccccc2C(=O)N1Cc1ccco1 (stereo not drawn)	-12.0	i	-1.43	i	i	-11.1*	98.0*	i
CSc1ccc(-c2nc3cnccn3c2Nc2ccc3c(c2)OCO3)cc1	-10.5	i	0.32	i	i	i	·	·
Fc1ccc(-c2cnc(-c3cccs3)o2)cc1	-5.0	i	-0.02	i	i	-9.56*	92.7*	0.153*
Cc1ccc(S(=O)(=O)N2CC(O)C[C@H]2C(=O)OCC(=O)Nc2ccc(N3CCCCC3)cc2)cc1C (stereo partly drawn)	-9.2	i	0.36	i	i	i	·	·
COc1ccccc1OCC(=O)N/N=C/c1c(O)ccc2ccccc12	-22.2	i	0.38	i	-8.6*	-10.2*	132.3*	i
Cc1ccc(C(=O)CC2(O)C(=O)N(C)c3ccc(Br)cc32)c(C)c1 (stereo not drawn)	0.6	i	-2.35	i	i	-9.56*	93.0*	i
